Drawing on ChEMBL document CHEMBL3351942, “Rexinoids isolated from Sophora tonkinensis with a gene expression profile distinct from the synthetic rexinoid bexarotene” (J Nat Prod, 2014), this text covers Activity and EC50 for one compound.

Experiment [1] is described as follows: Activation of LXR in mouse C2C12 cells assessed as induction of FAS mRNA expression at 10 uM after 24 hrs by quantitative RT-PCR analysis. Format: cell-based. The essentials: (§1)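 C2C12 myoblasts grown in DMEM/10% FBS, differentiated at confluence in 2% horse serum, medium changed every other day for 5 days; myotubes treated 24 h with or without T0901317 (1 μM). Total RNA, DNase-treated, oligo(dT) RT from 0.5 μg, SYBR green qPCR; normalized to β-actin (delta-delta Ct), fold over vehicle; mean ± SD of four determinants, one of two experiments.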

Experiment [2] deals with T1, Peroxisome proliferator-activated receptor delta (Mus musculus) (UniProt P35396).
T1 sequence (whole entry): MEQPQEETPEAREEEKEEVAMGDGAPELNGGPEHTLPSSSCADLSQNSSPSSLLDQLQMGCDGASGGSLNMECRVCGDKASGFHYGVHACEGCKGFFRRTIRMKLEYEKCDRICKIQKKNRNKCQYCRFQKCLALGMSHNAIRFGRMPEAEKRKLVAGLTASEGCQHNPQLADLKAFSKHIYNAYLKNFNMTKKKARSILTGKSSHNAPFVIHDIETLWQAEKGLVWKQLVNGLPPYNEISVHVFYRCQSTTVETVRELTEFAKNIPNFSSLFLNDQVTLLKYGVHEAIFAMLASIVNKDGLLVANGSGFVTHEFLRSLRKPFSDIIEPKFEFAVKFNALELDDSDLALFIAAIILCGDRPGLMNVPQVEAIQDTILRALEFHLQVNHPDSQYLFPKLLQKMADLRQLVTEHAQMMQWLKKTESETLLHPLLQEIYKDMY
Briefly: Activation of PPARdelta in mouse C2C12 cells assessed as induction of FABP3 mRNA expression at 10 uM after 24 hrs in presence of GW501516 by quantitative RT-PCR analysis. The class given is cell-based. The essentials: (§2)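 Differentiated C2C12 myotubes (2% horse serum, 5 days) exposed 24 h with or without PPARδ agonist GW501516 (1 μM). mRNA quantified by SYBR green real-time RT-PCR, normalized to β-actin by delta-delta Ct, and expressed as fold induction vs vehicle; means ± SD of four determinants from one of two independent experiments; one-way ANOVA with Bonferroni.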

A short description of experiment [3]: Activation of LXR in mouse C2C12 cells assessed as induction of ApoD mRNA expression at 10 uM after 24 hrs by quantitative RT-PCR analysis. Format: cell-based. The method in brief:
as §1

The subject of experiment [4] is RAW264.7. Kind of experiment: Activation of RXR/LXR heterodimer in mouse RAW264.7 cells assessed as increase in ABCA1 protein level at 10 uM after 24 hrs by Western blotting analysis. The class given is cell-based.
The subject of experiment [5] is RAW264.7. Briefly: Activation of RXR/LXR heterodimer in mouse RAW264.7 cells assessed as potentiation of T0901317-induced increase in ABCA1 mRNA level at 10 uM by quantitative RT-PCR analysis. Format: cell-based. The essentials:
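RAW264.7 macrophages in DMEM/10% FBS, exposed 24 h with or without LXR agonist T0901317; ABCA1 mRNA by SYBR green qRT-PCR, β-actin-normalized, fold vs vehicle; means ± SD of three determinants, one of three independent experiments; one-way ANOVA, Bonferroni.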

The target in experiment [6] is T1, Peroxisome proliferator-activated receptor delta (Mus musculus). Briefly: Activation of PPARdelta in mouse C2C12 cells assessed as induction of FABP3 mRNA expression at 10 uM after 24 hrs by quantitative RT-PCR analysis. The class given is cell-based. The method in brief: as §2
The target is the same in experiment [7]. Kind of experiment: Activation of PPARdelta in mouse C2C12 cells assessed as induction of CPT1A mRNA expression at 10 uM after 24 hrs by quantitative RT-PCR analysis. Format: cell-based. The method in brief: as §2
Experiment [8] concerns the target T2, Peroxisome proliferator-activated receptor gamma (Homo sapiens) (UniProt P37231).
T2 sequence (whole entry): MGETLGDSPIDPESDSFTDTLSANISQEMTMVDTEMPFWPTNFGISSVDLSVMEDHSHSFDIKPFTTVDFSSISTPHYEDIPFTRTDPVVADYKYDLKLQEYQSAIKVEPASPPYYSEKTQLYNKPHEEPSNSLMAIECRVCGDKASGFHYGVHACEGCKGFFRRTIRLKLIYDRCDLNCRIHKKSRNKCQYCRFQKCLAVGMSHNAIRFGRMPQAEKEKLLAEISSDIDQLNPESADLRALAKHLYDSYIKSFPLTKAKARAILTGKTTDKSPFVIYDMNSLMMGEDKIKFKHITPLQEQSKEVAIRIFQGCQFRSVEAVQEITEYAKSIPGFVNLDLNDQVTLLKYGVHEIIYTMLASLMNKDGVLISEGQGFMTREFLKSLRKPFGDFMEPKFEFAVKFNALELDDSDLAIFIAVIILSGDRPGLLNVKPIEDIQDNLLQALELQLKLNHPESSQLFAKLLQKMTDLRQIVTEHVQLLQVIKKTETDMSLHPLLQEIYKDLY
Briefly: Activation of PPARgamma (unknown origin) by receptor-CBP cofactor complex formation assay. The method in brief:
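Cell-free cofactor recruitment ELISA: ligand-dependent binding of PPAR isotypes to CBP, detected by HRP-conjugated anti-PPAR antibody at OD450. Full agonists GW7647 (α), GW1929 (γ), GW501516 (δ) define 100%, vehicle 0%; efficacy as maximum B/Bmax% and potency as EC50.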

Experiment [9] in a line: Activation of LXR in mouse C2C12 cells assessed as induction of SREBP1 mRNA expression at 10 uM after 24 hrs in presence of T0901317 by quantitative RT-PCR analysis. The class given is cell-based. The essentials:
as §1

Experiment [10] concerns the target T3, Retinoic acid receptor RXR-alpha (Homo sapiens, UniProt P19793).
T3 sequence (P19793 whole entry): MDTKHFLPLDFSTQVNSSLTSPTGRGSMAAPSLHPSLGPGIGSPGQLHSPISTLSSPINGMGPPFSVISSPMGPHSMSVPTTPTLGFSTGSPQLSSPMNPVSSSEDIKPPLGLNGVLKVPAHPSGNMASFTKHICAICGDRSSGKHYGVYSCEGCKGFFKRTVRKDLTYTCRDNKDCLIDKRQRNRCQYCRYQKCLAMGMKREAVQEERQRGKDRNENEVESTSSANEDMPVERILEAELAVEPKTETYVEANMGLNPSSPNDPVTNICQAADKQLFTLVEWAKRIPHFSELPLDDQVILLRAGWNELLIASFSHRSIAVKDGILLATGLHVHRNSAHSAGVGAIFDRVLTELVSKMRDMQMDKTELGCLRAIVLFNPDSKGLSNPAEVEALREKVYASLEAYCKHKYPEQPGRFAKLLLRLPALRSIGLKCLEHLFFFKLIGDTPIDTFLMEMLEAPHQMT
Kind of experiment: (§3) Agonist activity at human RXR-alpha expressed in HEK293 cells coexpressing with pCMX-beta-gal after 24 to 48 hrs by luciferase reporter gene assay. The class given is cell-based. The essentials: (§4)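 HEK293 cells transfected by calcium phosphate with 60 ng pCMX-hRXR-α, 150 ng CRBPII-tk-Luc and 30 ng pCMX-β-gal plus carrier pUC18 (600 ng DNA per well). After 8 h the cells were washed and exposed to compound in medium with 10% FBS for 24−48 h. Luciferase was normalized to β-galactosidase. Triplicate or quadruplicate; representative of three independent experiments; EC50 from dose-response.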
On the technique in general: In a reporter assay the amount or activity of a reporter protein is the signal.

The target in experiment [11] is T4, Retinoic acid receptor RXR-alpha (Homo sapiens) (UniProt P19793).
T4 sequence (whole entry): T3 sequence (P19793 whole entry)
The description is as §3. Format: cell-based. The method in brief:
as §4

Calls of active or inactive are those of the source. No cut-off for these calls is given here.

What is called EC50 is the concentration at which the effect is half-maximal. Low readings indicate greater potency, high ones weaker potency. As to `CC(C)=CCc1cc([C@@H]2CC(=O)c3ccc(O)c(CC=C(C)C)c3O2)cc2c1OC(C(C)(C)O)C2` (stereo partly specified), the result in [1], in experiment [8] and in [9] was inactive. Besides, the result (in [2]; in experiment [3]; in the experiment with RAW264.7 [4]; in the experiment on RAW264.7 [5]; in experiment [6]; in experiment [7]) was Active. Further, the EC50 in experiment [10] was determined as 770 nM. In experiment [11], the Activity entry is “Dose-dependent effect”.
